The source made the active and inactive calls. The rule behind the calls is not given here.
Legend:
MCF7 = assay: Anticancer activity against human MCF7 cells after 48 hrs by MTT assay; assay type: functional; conditions: MCF7, 48 h
HL-60 [1] = assay: Induction of cell cycle arrest at G2/M phase in human HL60 cells assessed as decrease in CDK1 protein expression after 24 hrs by Western blot analysis; assay type: functional, cell-based
Summary of the method: (§1)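 HL-60 cells at 2 × 10⁵/mL were exposed to the indicated concentrations for 24 h, washed in PBS and lysed for total protein. Immunoblots used HRP-linked secondary antibodies with ECL detection. Cyclin B1, CDK1, caspase-3 (17 kDa active form) and PARP (85 kDa fragment) were quantified and normalised to β-actin.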

MDA-MB-435 = assay: Anticancer activity against human MDA-MB-435 cells after 48 hrs by MTT assay; assay type: functional; conditions: MDA-MB-435, 48 h
EKVX = assay: Anticancer activity against human EKVX cells after 48 hrs by MTT assay; assay type: functional
UACC-62 = assay: Anticancer activity against human UACC62 cells after 48 hrs by MTT assay; assay type: functional; conditions: UACC-62, 48 h
NCI-H23 = assay: Anticancer activity against human NCI-H23 cells after 48 hrs by MTT assay; assay type: functional; conditions: NCI-H23, 48 h
SN12C = assay: Anticancer activity against human SN12C cells after 48 hrs by MTT assay; assay type: functional
HL-60 [2] = assay: Growth inhibition of human HL60 cells after 24 to 48 hrs by trypan blue exclusion assay; assay type: functional, cell-based
Summary of the method: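 HL-60 cells were given the indicated concentrations for 24 h and 48 h. Viable cells were counted by trypan blue exclusion. Values are mean ± SD of four independent experiments.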

SK-OV-3 = assay: Anticancer activity against human SKOV3 cells after 48 hrs by MTT assay; assay type: functional; conditions: SK-OV-3, 48 h
OVCAR-4 = assay: Anticancer activity against human OVCAR4 cells after 48 hrs by MTT assay; assay type: functional; conditions: OVCAR-4, 48 h
SK-MEL-5 = assay: Anticancer activity against human SK-MEL-5 cells after 48 hrs by MTT assay; assay type: functional; conditions: SK-MEL-5, 48 h
HL-60 [3] = assay: Cell cycle arrest in human HL60 assessed as cell accumulation in S phase at 1 uM after 24 hrs pretreated with pan-caspase inhibitor z-VAD-fmk for 3 hrs by propidium iodide staining-based flow cytometric analysis; assay type: functional; parameters: scale not given: the % may be the effect or the level left
Summary of the method: (§2)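 HL-60 cells were preincubated for 3 h with or without the pan-caspase inhibitor z-VAD-fmk, then co-exposed to compound at 1 μM for 24 h. Cells were washed in PBS and fixed overnight in ice-cold 70% ethanol at −20 °C. They were stained for 30 min in the dark with propidium iodide 4 μg/mL, 0.1 mg/ml RNase and 1% Triton X-100. DNA content was read on a FACScan flow cytometer.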

U-251 = assay: Anticancer activity against human U251 cells after 48 hrs by MTT assay; assay type: functional; conditions: U-251, 48 h
SF-295 = assay: Anticancer activity against human SF295 cells after 48 hrs by MTT assay; assay type: functional; conditions: SF-295, 48 h
SF-539 = assay: Anticancer activity against human SF539 cells after 48 hrs by MTT assay; assay type: functional; conditions: SF-539, 48 h
TK-10 = assay: Anticancer activity against human TK10 cells after 48 hrs by MTT assay; assay type: functional; conditions: TK-10, 48 h
HL-60 [4] = assay: Induction of apoptosis in human HL60 cells assessed as caspase-3 activation at 0.1 to 1.0 uM after 24 hrs by Western blot analysis; assay type: functional, cell-based; summary of the method: as §1
HL-60 [5] = assay: Cell cycle arrest in human HL60 assessed as cell accumulation in Sub-G1 phase at 1 uM after 24 hrs by propidium iodide staining-based flow cytometric analysis; assay type: functional; summary of the method: as §2
HL-60 [6] = assay: Cell cycle arrest in human HL60 assessed as cell accumulation in Sub-G1 phase at 1 uM after 24 hrs pretreated with pan-caspase inhibitor z-VAD-fmk for 3 hrs by propidium iodide staining-based flow cytometric analysis; assay type: functional; parameters: scale not given: the % may be the effect or the level left; summary of the method: as §2
CAKI-1 = assay: Anticancer activity against human Caki1 cells after 48 hrs by MTT assay; assay type: functional; conditions: CAKI-1, 48 h
HL-60 [7] = assay: Induction of apoptosis in human HL60 cells assessed as PARP cleavage at 0.1 to 1.0 uM after 24 hrs by Western blot analysis; assay type: functional, cell-based; summary of the method: as §1
BT-549 = assay: Anticancer activity against human BT549 cells after 48 hrs by MTT assay; assay type: functional; conditions: BT-549, 48 h
LOX IMVI = assay: Anticancer activity against human LOXIMVI cells after 48 hrs by MTT assay; assay type: functional
786-0 = assay: Anticancer activity against human 786-0 cells after 48 hrs by MTT assay; assay type: functional; conditions: 786-0, 48 h
HL-60 [8] = assay: Induction of cell cycle arrest at G2/M phase in human HL60 cells assessed as decrease in cyclin B1 expression at 0.1 to 1.0 uM after 24 hrs by Western blot analysis; assay type: functional, cell-based; summary of the method: as §1
NCI-H460 = assay: Anticancer activity against human NCI-H460 cells after 48 hrs by MTT assay; assay type: functional; conditions: NCI-H460, 48 h
SW-620 = assay: Anticancer activity against human SW620 cells after 48 hrs by MTT assay; assay type: functional; conditions: SW-620, 48 h
M14 = assay: Anticancer activity against human M14 cells after 48 hrs by MTT assay; assay type: functional; conditions: M14, 48 h
KM12 = assay: Anticancer activity against human KM12 cells after 48 hrs by MTT assay; assay type: functional; conditions: KM12, 48 h
SK-MEL-2 = assay: Anticancer activity against human SK-MEL-2 cells after 48 hrs by MTT assay; assay type: functional; conditions: SK-MEL-2, 48 h
T47D = assay: Anticancer activity against human T47D cells after 48 hrs by MTT assay; assay type: functional
[9] = read-out: pLC50 (the source's name) (converted)

SMILES: Cc1ccc(-c2cc(=O)c3cc4c(cc3[nH]2)OCO4)[se]1
- GI50 (MCF7): 0.324 µM
- CC50 (MCF7; [9]): > 100 µM
- TGI (MCF7; read-out: pTGI): > 100 µM
- Activity (HL-60 [1]): Dose-dependent effect
- GI50 (MDA-MB-435): 0.0525 µM
- CC50 (MDA-MB-435; [9]): > 100 µM
- TGI (MDA-MB-435; read-out: pTGI (converted)): 0.427 µM
- GI50 (EKVX): 0.617 µM
- CC50 (EKVX; [9]): > 100 µM
- TGI (EKVX; read-out: pTGI): > 100 µM
- GI50 (UACC-62): 0.398 µM
- CC50 (UACC-62; [9]): > 100 µM
- TGI (UACC-62; read-out: pTGI): > 100 µM
- GI50 (NCI-H23): 0.741 µM
- CC50 (NCI-H23; [9]): > 100 µM
- TGI (NCI-H23; read-out: pTGI): > 100 µM
- GI50 (SN12C): 0.603 µM
- CC50 (SN12C; [9]): > 100 µM
- TGI (SN12C; read-out: pTGI): > 100 µM
- growth inhibition (GI) (HL-60 [2]): Dose-dependent effect
- GI50 (SK-OV-3): 0.347 µM
- CC50 (SK-OV-3; [9]): > 100 µM
- TGI (SK-OV-3; read-out: pTGI): > 100 µM
- GI50 (OVCAR-4): 0.575 µM
- CC50 (OVCAR-4; [9]): > 100 µM
- TGI (OVCAR-4; read-out: pTGI): > 100 µM
- GI50 (SK-MEL-5): 0.309 µM
- Activity (HL-60 [3]): 36.2%
- GI50 (U-251): 0.339 µM
- CC50 (U-251; [9]): > 100 µM
- TGI (U-251; read-out: pTGI): > 100 µM
- GI50 (SF-295): 0.347 µM
- CC50 (SF-295; [9]): > 100 µM
- TGI (SF-295; read-out: pTGI): > 100 µM
- GI50 (SF-539): 0.245 µM
- CC50 (SF-539; [9]): > 100 µM
- TGI (SF-539; read-out: pTGI (converted)): 0.708 µM
- GI50 (TK-10): 10 µM
- CC50 (TK-10; [9]): > 100 µM
- TGI (TK-10; read-out: pTGI): > 100 µM
- Activity (HL-60 [4]): Active
- Activity (HL-60 [5]): 21%
- Activity (HL-60 [6]): 10.2%
- GI50 (CAKI-1): 1.82 µM
- CC50 (CAKI-1; [9]): > 100 µM
- TGI (CAKI-1; read-out: pTGI): > 100 µM
- Activity (HL-60 [7]): Active
- GI50 (BT-549): 0.447 µM
- CC50 (BT-549; [9]): > 100 µM
- TGI (BT-549; read-out: pTGI): > 100 µM
- GI50 (LOX IMVI): 0.646 µM
- CC50 (LOX IMVI; [9]): > 100 µM
- TGI (LOX IMVI; read-out: pTGI): > 100 µM
- GI50 (786-0): 0.427 µM
- CC50 (786-0; [9]): > 100 µM
- TGI (786-0; read-out: pTGI): > 100 µM
- Activity (HL-60 [8]): Active
- GI50 (NCI-H460): 0.331 µM
- CC50 (NCI-H460; [9]): > 100 µM
- TGI (NCI-H460; read-out: pTGI): > 100 µM
- GI50 (SW-620): 0.407 µM
- CC50 (SW-620; [9]): > 100 µM
- TGI (SW-620; read-out: pTGI): > 100 µM
- GI50 (M14): 0.229 µM
- CC50 (M14; [9]): > 100 µM
- TGI (M14; read-out: pTGI): > 100 µM
- GI50 (KM12): 0.263 µM
- CC50 (KM12; [9]): > 100 µM
- TGI (KM12; read-out: pTGI): > 100 µM
- GI50 (SK-MEL-2): 0.11 µM
- CC50 (SK-MEL-2; [9]): > 100 µM
- TGI (SK-MEL-2; read-out: pTGI (converted)): 0.525 µM
- GI50 (T47D): 0.871 µM
- CC50 (T47D; [9]): > 100 µM
- TGI (T47D; read-out: pTGI): > 100 µM

Reference: ChEMBL document CHEMBL1909500, “Synthesis and in vitro anticancer activity of 6,7-methylenedioxy (or 5-hydroxy-6-methoxy)-2-(substituted selenophenyl)quinolin-4-one analogs” (Eur J Med Chem, 2011)
